Measured values reported in ChEMBL document CHEMBL1146517, “Scleritodermin A, a cytotoxic cyclic peptide from the lithistid sponge Scleritoderma nodosum” (J Nat Prod, 2004).
Active and inactive are the calls of the source. The calls are words filed in the database; no cut-off is given here.

Key:
HCT-116 [1] = test: Ratio of IC50 for VM46-resistant human HCT116 cells overexpressing P-gp to IC50 for human HCT116 cells; type: functional
A2780 [2] = test: Cytotoxicity against human A2780 cells after 72 hrs by MTS assay; type: functional, cell-based; conditions: A2780, 72 h
In short: (§1)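 Cells grown in RPMI 1640 with 5 mM HEPES and 10% FBS; HCT116/VM46 is a multidrug-resistant subline of HCT116. Seeded in microtiter plates, compound added 24 h later as serial dilutions, then 72 h at 37 °C. MTS plus phenazine methosulfate added, absorbance read at 492 nm as viable-cell measure; IC50 reported.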

SK-BR-3 = test: Cytotoxicity against human SKBR3 cells after 72 hrs by MTS assay; type: functional, cell-based; conditions: SK-BR-3, 72 h; in short: as §1
A2780 [3] = test: Cell cycle arrest in human A2780 cells assessed as accumulation at G2/M phase at 1.3 uM after 24 hrs by flow cytometry analysis; type: functional, cell-based
In short: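 A2780 cells seeded in six-well plates, compound added next day for 24 h. Cells trypsinized, fixed overnight in 80% ethanol at -20 °C, PBS-washed, stained 1 h at RT with propidium iodide (50 µg/mL) and RNase (10 µg/mL). Flow cytometry; G0/G1, S and G2-M fractions calculated from DNA histograms.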

Bos taurus = species: Bos taurus; test: Inhibition of GTP-induced calf brain tubulin polymerization at 10 uM
In short: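 Twice-cycled calf brain tubulin in 100 mM MES pH 6.6, 1 mM EGTA, 0.5 mM MgCl2, preincubated with compound. Polymerization started with 500 µM GTP; absorbance at 350 nm read every 36 s in cuvettes held at 37 °C.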

HCT-116 [4] = test: Cytotoxicity against human HCT116 cells after 72 hrs by MTS assay; type: functional, cell-based; conditions: HCT-116, 72 h; in short: as §1
A2780 [5] = test: Induction of apoptosis in human A2780 cells at 1.3 uM after 24 hrs by TUNEL assay; type: functional
In short: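 A2780 cells seeded in six-well plates, treated the next day for 24 h, then collected. Apoptosis scored by TUNEL assay read by flow cytometry, with doublet discrimination gates during acquisition and analysis; apoptosis expressed as fold induction.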

HCT-116 [6] = test: Cytotoxicity against VM46-resistant human HCT116 cells overexpressing P-gp after 72 hrs by MTS assay; type: functional, cell-based; conditions: HCT-116, 72 h; in short: as §1

| SMILES | Ratio IC50 (HCT-116 [1]) | IC50 (A2780 [2]) [nM] | IC50 (SK-BR-3) [nM] | Activity (A2780 [3]) | inhibition (Bos taurus) [%] | IC50 (HCT-116 [4]) [nM] | fold change (FC) (A2780 [5]) | IC50 (HCT-116 [6]) [nM] |
| --- | --- | --- | --- | --- | --- | --- | --- | --- |
| CC[C@@H](C)[C@@H]1NC(=O)[C@@H]2CCCN2C(=O)[C@@H](NC(=O)[C@@H]2CCCN2C(=O)[C@@H](COC)NS(=O)(=O)[O-])COC(=O)/C(C)=C\C(C)=C\c2csc(n2)[C@H](Cc2ccc(O)cc2)NC(=O)C1=O.[Na+] [SCLERITODERMIN A] | 2.9 | 940 | 670 | Active | 50 | 1900 | 5.5 | 5600 |
| CC[C@]1(O)C[C@@H]2CN(CCc3c([nH]c4ccccc34)[C@@](C(=O)OC)(c3cc4c(cc3OC)N(C)[C@H]3[C@@](O)(C(=O)OC)[C@H](OC(C)=O)[C@]5(CC)C=CCN6CC[C@]43[C@@H]65)C2)C1 [VINBLASTINE] | 45 | 5 | 72 |  |  | 3 |  | 135 |
